# Results from different studies.
# Protocols differ between the studies behind these lines.
# Target: Tyrosine-protein kinase ZAP-70 (ZAP70, Homo sapiens, UniProt P43403)
# Residues used in one study (P43403 1-619): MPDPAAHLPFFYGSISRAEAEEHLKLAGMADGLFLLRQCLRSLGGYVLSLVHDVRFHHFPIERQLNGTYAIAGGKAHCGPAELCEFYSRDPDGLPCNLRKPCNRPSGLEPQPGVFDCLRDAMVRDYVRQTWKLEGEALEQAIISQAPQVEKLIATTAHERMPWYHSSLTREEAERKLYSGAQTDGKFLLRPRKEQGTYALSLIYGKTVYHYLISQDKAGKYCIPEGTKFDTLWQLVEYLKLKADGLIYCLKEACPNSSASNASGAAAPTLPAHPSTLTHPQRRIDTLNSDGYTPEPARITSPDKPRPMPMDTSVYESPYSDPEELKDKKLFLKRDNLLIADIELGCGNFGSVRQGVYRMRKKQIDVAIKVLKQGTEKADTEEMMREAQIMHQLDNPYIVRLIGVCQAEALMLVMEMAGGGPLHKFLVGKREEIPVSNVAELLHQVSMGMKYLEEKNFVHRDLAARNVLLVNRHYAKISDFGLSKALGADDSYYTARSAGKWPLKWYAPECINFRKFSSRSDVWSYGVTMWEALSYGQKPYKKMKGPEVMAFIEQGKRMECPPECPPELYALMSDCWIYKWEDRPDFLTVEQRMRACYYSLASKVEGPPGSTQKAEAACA
Structure (SMILES),observed,action,technique,concentration,endpoint,value
COc1cc(Nc2ncc(F)c(Nc3ccc4c(n3)NC(=O)C(C)(C)O4)n2)cc(OC)c1OC,binding,,,10 µM,inhibition,100%
Cn1cc(-c2cc(F)cc(N3CCn4c(cc5c4CCCC5)C3=O)c2CO)cc(Nc2ccc(N3CCN(C4COC4)CC3)cn2)c1=O,enzyme activity,inhibitor,,0.1 µM,inhibition,16%
Cc1nn(C)cc1-c1nc2c(N3CCN(Cc4ccc(Cl)cc4)CC3)c(Cl)cnc2[nH]1,binding,,competition with immobilised ligand,1 µM,remaining binding,100%
c1ccc(C(NCCNC(c2ccccc2)c2ccccc2)c2ccccc2)cc1,enzyme activity,inhibitor,,10 µM,inhibition,3%
N#CC1(c2ccccn2)CCN(Cc2cc(C(=O)O)c(=O)n3ccccc23)CC1,cell-free assay,,competition with immobilised ligand,1 µM,remaining binding,100%
COc1ncccc1-c1cnn2ccc(N3CCN(C(=O)OC(C)C)CC3)nc12,binding,,competition with immobilised ligand,1 µM,remaining binding,88%
Cn1cc(-c2cccc(N3CCc4c(sc5c4CC(C)(C)C5)C3=O)c2CO)cc(Nc2ccncn2)c1=O,enzyme activity,inhibitor,,1 µM,inhibition,3%
CC(C)(C)c1cc(C=C(C#N)C#N)cc(Br)c1O,enzyme activity,inhibitor,,0.5 µM,remaining activity,91.6%
C[C@H](C(=O)N[C@H]1COc2ccccc2[C@@H]1S(C)(=O)=O)c1ccc(F)cc1,enzyme activity,inhibitor,,10 µM,inhibition,5%
C#Cc1n[nH]c2c(-c3cn(C(C)c4ccccn4)c(=O)[nH]c3=O)cc(F)cc12 (stereo not drawn),enzyme activity,inhibitor,,1 µM,inhibition,16.2%
O=c1[nH]c2ccccc2n1C1CCN(Cc2ccc(-c3[nH]c4cc5ncnc5cc4nc3-c3ccccc3)cc2)CC1,cell-free assay,,,0.5 µM,remaining signal,97.3%
Nc1ncc(-c2nc(N3CCOCC3)nc(N3CCOCC3)n2)c(C(F)F)n1,binding,,competition with immobilised ligand,10 µM,remaining binding,94%
O=C(Nc1cccnn1)N1CCN([C@@H]2CCOc3cc(C(F)(F)F)ccc32)CC1,enzyme activity,inhibitor,,20 µM,inhibition,1%
Cn1cncc1[C@@](O)(COc1ccc(C#N)cc1-c1ccc(OC(F)(F)F)cc1)c1ccc(C#N)cc1,cell-free assay,,competition with immobilised ligand,1 µM,remaining binding,100%
Cc1ncc(C)n2nc(/C=C/c3nc(N4CCCC4)cc(N4CCOCC4)n3)nc12,enzyme activity,inhibitor,,10 µM,inhibition,-6%
